Measurements taken from ChEMBL document CHEMBL1156585, “New NSAIDs-NO hybrid molecules with antiproliferative properties on human prostatic cancer cell lines” (Bioorg Med Chem Lett, 2008).
The source made the active and inactive calls. The rule behind the calls is not given here.

Legend:
[1] = tested on: Blood; test: Induction of profen release in human whole blood at 10 uM after 22 hrs by HPLC; assay type: functional
Summary of the method: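 Same blood pool as the COX inhibition runs. Compound incubated 22 h, then the free profen released was measured as a percentage ratio.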

[2] = target: Prostaglandin G/H synthase 1 (Homo sapiens, UniProt P23219); test: Inhibition of COX1 in human whole blood; assay type: tissue-based
Sequence of Prostaglandin G/H synthase 1 (P23219 whole entry): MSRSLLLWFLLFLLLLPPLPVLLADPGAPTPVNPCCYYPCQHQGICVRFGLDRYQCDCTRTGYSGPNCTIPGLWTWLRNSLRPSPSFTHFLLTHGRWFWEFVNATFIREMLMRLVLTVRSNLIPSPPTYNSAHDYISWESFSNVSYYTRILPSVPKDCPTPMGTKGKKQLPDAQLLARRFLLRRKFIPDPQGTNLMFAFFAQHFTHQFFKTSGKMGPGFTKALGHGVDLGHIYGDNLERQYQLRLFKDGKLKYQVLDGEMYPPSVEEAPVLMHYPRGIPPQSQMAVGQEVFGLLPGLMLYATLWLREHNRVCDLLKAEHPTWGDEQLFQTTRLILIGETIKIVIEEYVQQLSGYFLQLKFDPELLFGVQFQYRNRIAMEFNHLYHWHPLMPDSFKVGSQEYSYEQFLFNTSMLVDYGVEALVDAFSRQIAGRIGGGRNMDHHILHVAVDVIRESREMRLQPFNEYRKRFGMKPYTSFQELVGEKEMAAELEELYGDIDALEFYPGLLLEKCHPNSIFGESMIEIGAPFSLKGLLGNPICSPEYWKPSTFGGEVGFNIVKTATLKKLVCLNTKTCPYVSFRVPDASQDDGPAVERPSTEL

[3] = target: T1, Prostaglandin G/H synthase 2 (Homo sapiens, UniProt P35354); test: Inhibition of COX2 in human whole blood; assay type: tissue-based
T1 sequence (P35354 whole entry): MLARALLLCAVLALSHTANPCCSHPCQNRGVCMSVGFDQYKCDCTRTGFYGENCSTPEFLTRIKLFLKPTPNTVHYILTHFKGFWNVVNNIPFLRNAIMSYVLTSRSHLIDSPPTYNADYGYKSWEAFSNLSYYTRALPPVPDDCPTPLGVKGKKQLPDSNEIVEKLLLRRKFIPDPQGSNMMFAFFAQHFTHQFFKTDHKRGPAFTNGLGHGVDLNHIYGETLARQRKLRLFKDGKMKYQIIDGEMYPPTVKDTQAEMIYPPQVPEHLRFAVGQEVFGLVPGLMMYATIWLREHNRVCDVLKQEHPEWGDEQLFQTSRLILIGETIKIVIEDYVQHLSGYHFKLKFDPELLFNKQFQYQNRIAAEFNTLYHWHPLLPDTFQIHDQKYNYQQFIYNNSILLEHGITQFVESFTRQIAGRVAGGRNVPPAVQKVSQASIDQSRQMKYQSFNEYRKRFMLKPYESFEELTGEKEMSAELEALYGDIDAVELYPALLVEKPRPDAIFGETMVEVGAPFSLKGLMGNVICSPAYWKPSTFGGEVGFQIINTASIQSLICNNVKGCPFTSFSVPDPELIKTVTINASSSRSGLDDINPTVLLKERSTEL

[4] = tested on: PC-3; test: Antiproliferative activity against human PC3 cells at 100 uM after 72 hrs by MTT assay; assay type: functional; conditions: PC-3, 72 h
Summary of the method: (§1)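 PC3 prostate cancer cells kept in RPMI 1640 with 10% fetal calf serum at 37 °C, 5% CO₂. Seeded at 1.8 × 10⁴ cells/well, grown 3 days, then serum-starved 24 h to synchronize. Exposed to compounds at 1, 10, 50 and 100 µM (as solubility allows) in <0.1% DMSO for 72 h. Growth read by colorimetric MTT test.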

[5] = tested on: PC-3; test: Antiproliferative activity against human PC3 cells after 72 hrs by MTT assay; assay type: functional, cell-based; conditions: PC-3, 72 h; summary of the method: as §1
[6] = tested on: Blood; test: Induction of nitric oxide release in human whole blood after 6 hrs by EPR spectroscopy; assay type: functional, tissue-based

| SMILES | Activity [1] [%] | IC50 [2] [nM] | IC50 [3] [nM] | inhibition at 100 µM [4] [%] | IC50 [5] [nM] | Activity [6] |
| --- | --- | --- | --- | --- | --- | --- |
| CC(C(=O)OCC(CO[N+](=O)[O-])O[N+](=O)[O-])c1ccc(C(=O)c2cccs2)cc1 (stereo not drawn) | 73 | 480 | 2700 | 33 | – | – |
| CC(C(=O)O)c1cccc(C(=O)c2ccccc2)c1 (stereo not drawn) [KETOPROFEN] | – | – | – | 0 | – | – |
| CC(C(=O)O)c1ccc2c(c1)[nH]c1ccc(Cl)cc12 (stereo not drawn) [CARPROFEN] | – | – | – | 5 | – | – |
| CC(C(=O)OCCO[N+](=O)[O-])c1ccc2c(c1)[nH]c1ccc(Cl)cc12 (stereo not drawn) | 88 | 110000 | 65000 | – | 48000 | – |
| CC(C(=O)OCCO[N+](=O)[O-])c1ccc(C(=O)c2cccs2)cc1 (stereo not drawn) | 46 | 580 | 5800 | 7 | – | – |
| CC(C(=O)OCCO[N+](=O)[O-])c1cccc(C(=O)c2ccccc2)c1 (stereo not drawn) | 73 | 450 | 770 | 26 | – | – |
| CC(COC(=O)C(C)c1ccc(C(=O)c2cccs2)cc1)O[N+](=O)[O-] (stereo not drawn) | 86 | 570 | 4560 | 13 | – | – |
| CC(C(=O)O)c1ccc(C(=O)c2cccs2)cc1 (stereo not drawn) [SUPROFEN] | – | 560 | 2750 | 0 | – | – |
| CC(C(=O)OCC(CO[N+](=O)[O-])O[N+](=O)[O-])c1cccc(C(=O)c2ccccc2)c1 (stereo not drawn) | 79 | 580 | 740 | 21 | – | – |
| CC(COC(=O)C(C)c1cccc(C(=O)c2ccccc2)c1)O[N+](=O)[O-] (stereo not drawn) | 70 | 600 | 730 | 26 | – | Active |
| CC(COC(=O)C(C)c1ccc2c(c1)[nH]c1ccc(Cl)cc12)O[N+](=O)[O-] (stereo not drawn) | 100 | 123000 | 45000 | – | 48000 | – |
